Test results from ChEMBL document CHEMBL3085758, “A stereoselective approach to peptidomimetic BACE1 inhibitors” (Eur J Med Chem, 2013).

Experiments:
[1] = biological target: T1, Beta-secretase 1 (Homo sapiens, UniProt P56817); assay: Inhibition of BACE1 in human SH-SY5Y cells expressing APP NFEV and wild-type alpha cleavage site assessed as generation of EV40/EV42 by electrochemiluminescence assay; format: cell-based
Method in brief: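 SHSY5Y cells expressing APP NFEV with wild-type alpha-cleavage site. Compounds started at […], then 3-fold dilutions (10 points). IC50 determined against generation of sAPPb NF and EV40 and EV42 peptides. Run at Merck RL.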

[2] = biological target: T1, Beta-secretase 1; assay: Inhibition of human recombinant BACE1 using [acetyl-C(W8044Eu)-EVNLDAEFK-QSY7] as substrate by TR-FRET assay
Method in brief: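 Enzyme (6 nM) incubated with 200 nM europium-labelled TR-FRET substrate in 50 mM NaOAc, 0.005% Triton X-100, pH 4.5; inhibitors in 3.3% DMSO. Time-resolved fluorescence read at excitation 330 nm, emission 615 nm; IC50 from concentration-response curves, mean of at least 3 experiments.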

[3] = biological target: T1, Beta-secretase 1; assay: Inhibition of BACE1 in HEK293 cells expressing APP NFEV and APP K612V mutant assessed as generation of EV40/EV42 by electrochemiluminescence assay; format: cell-based
Method in brief: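 HEK293 cells carrying a proprietary APP construct with modified BACE cleavage sequence (NFEV) and K612V alpha-site mutation. Compounds started at […], then 3-fold dilutions (10 points). IC50 determined against generation of sAPPb NF and EV40 and EV42 peptides. Run at Merck RL.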

[4] = biological target: T1, Beta-secretase 1; assay: Selectivity ratio of IC50 for BACE1 in human SH-SY5Y cells to IC50 for BACE1 in HEK293 cells; format: cell-based

T1 sequence (P56817 whole entry): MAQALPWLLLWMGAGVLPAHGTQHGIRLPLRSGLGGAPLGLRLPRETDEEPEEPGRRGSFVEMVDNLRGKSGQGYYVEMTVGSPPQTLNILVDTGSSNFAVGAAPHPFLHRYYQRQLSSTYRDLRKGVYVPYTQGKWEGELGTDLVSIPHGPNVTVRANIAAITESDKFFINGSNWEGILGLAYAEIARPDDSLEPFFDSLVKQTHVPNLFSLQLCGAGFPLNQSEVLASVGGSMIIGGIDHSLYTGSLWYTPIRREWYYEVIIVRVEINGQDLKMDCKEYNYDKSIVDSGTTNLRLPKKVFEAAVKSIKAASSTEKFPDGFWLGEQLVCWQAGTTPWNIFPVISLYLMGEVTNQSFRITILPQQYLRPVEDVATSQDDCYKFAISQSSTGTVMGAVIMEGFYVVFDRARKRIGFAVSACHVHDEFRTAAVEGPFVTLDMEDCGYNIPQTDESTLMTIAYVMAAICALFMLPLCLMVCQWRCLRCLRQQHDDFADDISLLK

Row | SMILES | IC50 ([2]; read-out: IC50) [µM] | other results
1 | CC(C)(C)OC(=O)N(Cc1ccccc1)C[C@H](O)c1cccc(NC(=O)c2cccc3ccccc23)c1 | 4.9 | IC50 [1]: 11 µM; IC50 [3]: > 7 µM
2 | CC(C)(C)OC(=O)N(Cc1ccccc1)C[C@@H](O)c1cccc(NC(=O)[C@H](NC(=O)OCc2ccccc2)c2ccccc2)c1 | 4.7 | IC50 [1]: > 100 µM; Ratio IC50 [4]: 10; IC50 [3]: > 10 µM
3 | CC(C)(C)OC(=O)N(Cc1ccccc1)C[C@H](O)c1ccc(C(=O)c2ccccc2)c(NC(=O)[C@@H](NC(=O)OCc2ccccc2)c2ccccc2)c1 | 14.9 | 
4 | CC(C)(C)OC(=O)N1CCN(c2cccc(C=O)c2NC(=O)[C@@H](NC(=O)OCc2ccccc2)c2ccccc2)CC1 | 14.3 | 
5 | CC(C)(C)OC(=O)N(Cc1ccccc1)C[C@@H](O)c1cccc(NC(=O)[C@@H](NC(=O)OCc2ccccc2)c2ccccc2)c1 | 5.2 | 
6 | CC(C)(C)OC(=O)N1CCN(c2ccc(-c3ccccc3)c(C=O)c2NC(=O)[C@@H](NC(=O)OCC2c3ccccc3-c3ccccc32)c2ccccc2)CC1 | 14.8 | 
7 | CC(C)(C)OC(=O)N(C[C@H](O)c1cccc(NC(=O)[C@@H](NC(=O)OCc2ccccc2)c2ccccc2)c1)[C@H](CO)c1ccccc1 | 9.2 | 
8 | CC(C)(C)OC(=O)N(C[C@H](O)c1cccc(NC(=O)[C@@H](NC(=O)OCc2ccccc2)c2ccccc2)c1)[C@H](CO)Cc1ccccc1 | 6.4 | 
9 | O=C(N[C@H](C(=O)Nc1cccc([C@@H](O)CN[C@H](CO)Cc2ccccc2)c1)c1ccccc1)OCc1ccccc1 | 7.5 | 
10 | CC(C)(C)OC(=O)N1CCN(c2ccc(-c3ccccc3)c3c2NC(=O)[C@H](c2ccccc2)NC3)CC1 |  | IC50 [2]: Not Active
11 | O=C1Nc2c(N3CCNCC3)ccc(-c3ccccc3)c2C=N[C@H]1c1ccccc1 |  | IC50 [2]: Not Active
12 | CC(C)(C)OC(=O)N1CCN(c2cccc3c2NC(=O)[C@H](c2ccccc2)N=C3)CC1 |  | IC50 [2]: Not Active
13 | CC(C)(C)OC(=O)N(Cc1ccccc1)C[C@H](O)c1ccc(C(=O)c2ccccc2)c(NC(=O)[C@H](NC(=O)OCc2ccccc2)c2ccccc2)c1 | 18.1 | 
14 | CC(C)(C)OC(=O)N1CCN(c2ccc(-c3ccccc3)c3c2NC(=O)[C@H](c2ccccc2)N=C3)CC1 | 12.8 | 
